Active and inactive are the calls of the source.
What was measured:
HCT-116 [1] = experiment: Induction of apoptosis in human HCT-116 cells assessed as increase in caspase 3/7 activity incubated for 48 hrs; assay type: functional, cell-based; details: dose 12.5-5 µM
Jurkat [2] = experiment: Induction of cell death in human Jurkat cells at 5 uM measured after 48 hrs in presence of chloroquine by flow cytometry analysis; assay type: functional, cell-based
THP-1 [3] = experiment: Induction of ferroptosis in human THP-1 cells assessed as increase in lipid peroxidation at 0.37 to 10 uM incubated for 24 hrs by BODIPY 581/591 C11 staining based flow cytometry analysis; assay type: functional, cell-based; details: dose 0.37-10 µM
HCT-116 [4] = experiment: cells; details: Homo sapiens
Jurkat [5] = experiment: Induction of cell cycle arrest in human Jurkat cells assessed as accumulation of cells at G0/G1 phase measured after 48 hrs by PI staining based flow cytometry analysis; assay type: functional; details: dose 0.13-3.3 µM
Jurkat [6] = experiment: Upregulation of Ac-HH3 level in human Jurkat cells measured after 24 hrs by Western blot analysis; assay type: functional, cell-based; details: dose <= 10000.0 nM
In short: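 Jurkat cells were incubated 24 h with the indicated concentrations. Ac-HH3 was detected by Western blot against a GAPDH loading control, quantified by densitometry and normalized to DMSO-treated cells. Data are mean ± SEM of two independent experiments; one-way ANOVA vs DMSO.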

HCT-116 [7] = experiment: Induction of apoptosis in human HCT-116 cells measured after 48 hrs by AnnexinV/FITC and PI staining based flow cytometry analysis; assay type: functional, cell-based; details: dose 1.1-10 µM
Jurkat [8] = experiment: cells; details: Homo sapiens
Jurkat [9] = experiment: Induction of apoptosis in human Jurkat cells assessed as increase in caspase 3/7 activity incubated for 48 hrs; assay type: functional, cell-based; details: dose upper 5.0 µM
Jurkat [10] = experiment: Effect on IKZF1 level in human Jurkat cells at upto 10 uM by Western blot analysis; assay type: functional, cell-based
In short: (§1)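 Jurkat cells were treated with graded concentrations for 6 h, alongside 10 μM pomalidomide. IKZF1, IKZF3 and GSPT1 were detected by Western blot, with GAPDH as the loading control.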

HCT-116 [11] = experiment: Induction of ferroptosis in human HCT-116 cells assessed as increase in lipid peroxidation at low concentration incubated for 24 hrs by BODIPY 581/591 C11 staining based flow cytometry analysis; assay type: functional, cell-based; details: dose 0.37-10 µM
HCT-116 [12] = experiment: Induction of cell cycle arrest in human HCT-116 cells assessed as accumulation of cells at G2/M phase measured after 48 hrs by PI staining based flow cytometry analysis; assay type: functional; details: dose 0.13-3.3 µM
Jurkat [13] = experiment: Induction of cell death in human Jurkat cells at 5 uM measured after 48 hrs in presence of necrostatin-1 by flow cytometry analysis; assay type: functional, cell-based
Jurkat [14] = experiment: Induction of ferroptosis in human Jurkat cells assessed as increase in lipid peroxidation incubated for 24 hrs by BODIPY 581/591 C11 staining based flow cytometry analysis; assay type: functional, cell-based; details: dose 0.37-10 µM
Jurkat [15] = experiment: cells; details: Homo sapiens; remark: listed apart in the source
HCT-116 [16] = experiment: Upregulation of Ac-HH3 level in human HCT-116 cells incubated for 6 hrs by Western blot analysis; assay type: functional, cell-based; details: dose 0.004-3.3 µM
In short: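 HCT116 cells were incubated with graded concentrations for 6 h. Ac-HH3 was detected by Western blot with GAPDH as the loading control, then quantified by densitometry and normalized to DMSO-treated cells. Data are mean ± SEM of two independent experiments, compared against DMSO by one-way ANOVA.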

Jurkat [17] = experiment: Upregulation of Ac-tubulin level in human Jurkat cells at upto 1 uM measured after 6 hrs by Western blot analysis; assay type: functional, cell-based
In short: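 Jurkat cells were treated for 6 h at the indicated concentrations. Acetylated tubulin was probed by Western blot, with GAPDH as loading control.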

Jurkat [18] = experiment: Upregulation of Ac-SMC3 level in human Jurkat cells at 1 uM measured after 6 hrs by Western blot analysis; assay type: functional, cell-based
In short: (§2)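 Jurkat cells exposed to the indicated compound concentrations for 6 h. Ac-SMC3 and Ac-HH3 were detected by Western blot with GAPDH as loading control. Bands were quantified by densitometry and normalized to the DMSO-treated group. Data are mean ± SEM of two independent experiments, compared with DMSO by one-way ANOVA.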

HCT-116 [19] = experiment: Upregulation of Ac-SMC3 level in human HCT-116 cells incubated for 6 hrs by Western blot analysis; assay type: functional, cell-based; details: dose 0.004-3.3 µM
In short: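 HCT116 cells were treated 6 h with the indicated concentrations. Ac-SMC3 was measured by Western blot with GAPDH as loading control, quantified by densitometry and normalized to the DMSO group. Data are mean ± SEM from two independent experiments; one-way ANOVA vs DMSO.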

Jurkat [20] = experiment: Upregulation of Ac-SMC3 level in human Jurkat cells incubated for 6 hrs by Western blot analysis; assay type: functional, cell-based; details: dose <= 1.0 µM; in short: as §2
Jurkat [21] = experiment: Induction of cell death in human Jurkat cells at 5 uM measured after 48 hrs in presence of Z-VAD-FMK by flow cytometry analysis; assay type: functional, cell-based
Jurkat [22] = experiment: Induction of ferroptosis in human Jurkat cells assessed as increase in lipid peroxidation incubated for 48 hrs by BODIPY 581/591 C11 staining based flow cytometry analysis; assay type: functional, cell-based
Jurkat [23] = experiment: Induction of cell death in human Jurkat cells at 5 uM measured after 48 hrs in presence of ferrostatin-1 by flow cytometry analysis; assay type: functional, cell-based
Jurkat [24] = experiment: Induction of apoptosis in human Jurkat cells at 1.1 to 10 uM measured after 24 to 48 hrs by AnnexinV/FITC and PI staining based flow cytometry analysis; assay type: functional, cell-based; details: dose 1.1-10 µM, time 24-48 hrs
Jurkat [25] = experiment: Upregulation of Ac-HH3 level in human Jurkat cells at 1 uM measured after 6 hrs by Western blot analysis; assay type: functional, cell-based; in short: as §2
HCT-116 [26] = experiment: Upregulation of Ac-HH3 level in human HCT-116 cells at 0.04 to 3.3 uM measured after 24 hrs by Western blot analysis; assay type: functional, cell-based; details: dose 0.04-3.3 µM
THP-1 [27] = experiment: cells; details: Homo sapiens
HCT-116 [28] = experiment: Induction of apoptosis in human HCT-116 cells assessed as necrotic cells at 1.1 uM measured after 48 hrs by AnnexinV/FITC and PI staining based flow cytometry analysis (reference value: […]); assay type: functional
Jurkat [29] = experiment: Upregulation of AcHH3 level on human Jurkat cells at 0.04 to 10 uM measured after 48 hrs by Western blot analysis; assay type: functional, cell-based; details: dose 0.04-10 µM
Jurkat [30] = experiment: Induction of apoptosis in human Jurkat cells assessed as increase in caspase 3/7 activity at 5 uM incubated for 48 hrs; assay type: functional, cell-based
Jurkat [31] = experiment: cells; details: Homo sapiens; remark: listed apart in the source
Jurkat [32] = experiment: Upregulation of Ac-SMC3 level in human Jurkat cells measured after 6 hrs by Western blot analysis; assay type: functional, cell-based; details: dose 0.0001-1 µM; in short: as §2
Jurkat [33] = experiment: Upregulation of Ac-HH3 level in human Jurkat cells incubated for 6 hrs by Western blot analysis; assay type: functional, cell-based; in short: as §2
A549 = experiment: cells; details: Homo sapiens
HCT-116 [34] = experiment: Induction of apoptosis in human HCT-116 cells assessed as increase in caspase 3/7 activity at 5 uM incubated for 48 hrs; assay type: functional, cell-based
Jurkat [35] = experiment: Effect on GSPT1 level in human Jurkat cells at upto 10 uM by Western blot analysis; assay type: functional, cell-based; in short: as §1
Jurkat [36] = experiment: cells; details: Homo sapiens; remark: listed apart in the source
Jurkat [37] = experiment: Effect on IKZF3 level in human Jurkat cells at upto 10 uM by Western blot analysis; assay type: functional, cell-based; in short: as §1
Jurkat [38] = experiment: Upregulation of AcHH4 level on human Jurkat cells at 0.04 to 10 uM measured after 48 hrs by Western blot analysis; assay type: functional, cell-based; details: dose 0.04-10 µM
THP-1 [39] = experiment: Upregulation of Ac-HH3 level in human THP-1 cells at 0.04 to 3.3 uM measured after 24 hrs by Western blot analysis; assay type: functional, cell-based; details: dose 0.04-3.3 µM
In short: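 THP-1 cells were exposed to the compound at the indicated concentrations for 24 h, then immunoblotted for Ac-HH3, Ac-SMC3, Ac-tubulin and HDAC8 with GAPDH as loading control. Band intensities were quantified and normalized to the DMSO-treated group. Data are mean ± SEM of two independent experiments, analysed by one-way ANOVA against DMSO.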

CCCCCCNNC(=O)c1ccc(CNC(=O)CN2CCC(c3ccc(NC4CCC(=O)NC4=O)cc3)CC2)cc1 (stereo not given)
1.5 µM: IC50 (Jurkat [8])
2 µM: IC50 (Jurkat [31])
active: Activity (HCT-116 [1]) Dose-Dependent Effect | Activity (Jurkat [2]) | Activity (Jurkat [5]) Dose-Dependent Effect | Activity (Jurkat [6]) Dose-Dependent Effect | Activity (HCT-116 [7]) Dose-Dependent Effect | Activity (Jurkat [9]) Dose-Dependent Effect | Activity (HCT-116 [11]) | Activity (HCT-116 [12]) Dose-Dependent Effect | Activity (Jurkat [13]) | Activity (Jurkat [14]) Dose-Dependent Effect | Activity (HCT-116 [16]) Dose-Dependent Effect | Activity (Jurkat [18]) | Activity (HCT-116 [19]) Dose-Dependent Effect | Activity (Jurkat [20]) Dose-Dependent Effect | Activity (Jurkat [21]) | Activity (Jurkat [23]) | Activity (Jurkat [25]) | Activity (HCT-116 [26]) | Activity (Jurkat [29]) | Activity (Jurkat [30]) | Activity (Jurkat [32]) Dose-Dependent Effect | Activity (Jurkat [33]) Dose-Dependent Effect | Activity (HCT-116 [34]) | Activity (Jurkat [38]) | Activity (THP-1 [39])
> 33.3 µM: IC50 (THP-1 [27])
2.8 µM: IC50 (Jurkat [15])
17.5 µM: IC50 (A549)
3.8 µM: IC50 (HCT-116 [4])
2.5 µM: IC50 (Jurkat [36])
4.28%: Activity (HCT-116 [28])
inactive: Activity (THP-1 [3]) | Activity (Jurkat [10]) | Activity (Jurkat [17]) | Activity (Jurkat [22]) | Activity (Jurkat [24]) | Activity (Jurkat [35]) | Activity (Jurkat [37])

Source: ChEMBL document CHEMBL5584302, “Exploration of Hydrazide-Based HDAC8 PROTACs for the Treatment of Hematological Malignancies and Solid Tumors” (J Med Chem, 2024)
